Values after ≈ are worked out from the molar mass of the structure shown.
Legend:
α-amylase [1] = test: Inhibitory kinetic assay; format: biochemical; settings: Lineweaver-Burk double reciprocal plots, 0.5-2.0% starch
Method in brief: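 Commercial α-amylase (0.35 mL, 10 U/mL) preincubated alone or with theaflavin monomer for 5 min at 37 °C. Soluble starch (0.5, 1.0, 1.5, 2.0%) added and incubated 15 min at 37 °C. Reducing sugar measured with DNS reagent (100 °C, 5 min), A540. Initial velocities fitted to Michaelis–Menten for Km and Vmax. Inhibition type assigned from Lineweaver–Burk double-reciprocal plots. Results given as mean ± SD.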

α-amylase [2] = test: Fluorescence spectroscopy; format: binding
Method in brief: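 Commercial α-amylase (10 U/mL) mixed with each theaflavin monomer (10–200 μg/mL) at each temperature. Fluorescence spectra recorded at 278 nm over a 290–450 nm scan. Ksv derived from the Stern–Volmer relation (τ0 10−8 s). Ka and n derived from a log((F0−F)/F) vs log[Q] plot. ΔH and ΔS derived from a van't Hoff fit. Results given as mean ± SD.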

α-amylase [3] = test: α-amylase activity test; format: biochemical; settings: α-amylase 10 U/mL, 1% soluble starch, 37 °C

O=c1c(O)cc([C@H]2Oc3cc(O)cc(O)c3C[C@H]2O)cc2c([C@H]3Oc4cc(O)cc(O)c4C[C@H]3O)cc(O)c(O)c12 [TF1, theaflavin]
inhibition type against α-amylase (α-amylase [1]): mixed
Ka (binding constant) (α-amylase [2]; 298 K): 4.4955 L/g
Ksv (quenching constant) (α-amylase [2]; 298 K): 4.7890 L/g
Ka (binding constant) (α-amylase [2]; 303 K): 5.1038 L/g
Ksv (quenching constant) (α-amylase [2]; 303 K): 4.6468 L/g
Ka (binding constant) (α-amylase [2]; 310 K): 5.6151 L/g
Ksv (quenching constant) (α-amylase [2]; 310 K): 4.2950 L/g
IC50, inhibitory activity on α-amylase (α-amylase [3]): 71.43 µg/mL (≈ 127 µM)

From PMC10972827 (Food Chemistry: X, 2024)
